Assay results as given in ChEMBL document CHEMBL3351537, “Design, synthesis and biological evaluation of 4-fluoropyrrolidine-2-carbonitrile and octahydrocyclopenta[b]pyrrole-2-carbonitrile derivatives as dipeptidyl peptidase IV inhibitors” (Eur J Med Chem, 2014).
Values belong to the molecule of their own block, whether it stands above or below them. Active and inactive are the calls of the source. The rule behind the calls is not given here.

Experiments:
[1] = Tmax in Sprague-Dawley rat at 50 mg/kg, po; assay type: ADME, organism-based; design: dose 50 mg/kg, route oral; conditions: in vivo
In short: (§1)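 SD rats dosed orally or intravenously. Blood sampled after dosing and spun to plasma. Plasma deproteinized with methanol containing internal standard, centrifuged, supernatant diluted in methanol and centrifuged again. Compound levels measured by LC/MS/MS. PK parameters were derived from these plasma concentrations.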

Cytochrome P450 2C9 = Cytochrome P450 2C9 (Homo sapiens, UniProt P11712); assay: Inhibition of CYP2C9 (unknown origin); assay type: ADME
Cytochrome P450 2C9, sequence (P11712 whole entry): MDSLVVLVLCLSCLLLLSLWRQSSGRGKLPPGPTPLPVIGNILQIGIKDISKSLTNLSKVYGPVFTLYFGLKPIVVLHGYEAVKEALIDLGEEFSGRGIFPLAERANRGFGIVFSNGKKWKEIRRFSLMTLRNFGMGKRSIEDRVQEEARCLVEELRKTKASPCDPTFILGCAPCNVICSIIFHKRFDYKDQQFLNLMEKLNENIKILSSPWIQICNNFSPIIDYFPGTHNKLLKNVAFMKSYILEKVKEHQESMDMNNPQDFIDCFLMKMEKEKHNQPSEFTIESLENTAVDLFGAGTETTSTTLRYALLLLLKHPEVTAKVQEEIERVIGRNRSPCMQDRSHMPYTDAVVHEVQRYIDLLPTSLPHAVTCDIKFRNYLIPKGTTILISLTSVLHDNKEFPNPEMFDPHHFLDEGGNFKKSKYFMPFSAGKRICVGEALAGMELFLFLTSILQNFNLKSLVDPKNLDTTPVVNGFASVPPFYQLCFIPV

[2] = Cmax in Sprague-Dawley rat at 50 mg/kg, po; assay type: ADME, organism-based; design: dose 50 mg/kg, route oral; conditions: in vivo; in short: as §1
[3] = Mean residence time in Sprague-Dawley rat at 50 mg/kg, po; assay type: ADME, organism-based; design: dose 50 mg/kg, route oral; conditions: in vivo; in short: as §1
Rattus norvegicus [4] = assay: AUC (0 to infinity) in Sprague-Dawley rat at 50 mg/kg, po; assay type: ADME, organism-based, Plasma; design: time infinity, dose 50 mg/kg, route oral; conditions: in vivo; in short: as §1
Mus musculus [5] = assay: Reduction in glucose excursion in ICR mouse compound administered as single dose measured at 15 mins post dose by oral glucose tolerance test; assay type: functional, organism-based
In short: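 Fasted ICR mice (16 h) given a single oral dose, 5 or 15 mg/kg in 0.5% methylcellulose (10 mL/kg). Oral glucose challenge 2.5 g/kg given 30 min later. Blood glucose read at 0, 15, 30, 60, 90 and 120 min for AUC. Vehicle control included; mean ± SE, Student's t-test.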

[6] = biological target: T1, Voltage-gated inwardly rectifying potassium channel KCNH2 (Homo sapiens, UniProt Q12809); assay: Inhibition of human ERG expressed in CHO cells after 20 mins by patch clamp assay; assay type: cell-based
T1 sequence (Q12809 whole entry): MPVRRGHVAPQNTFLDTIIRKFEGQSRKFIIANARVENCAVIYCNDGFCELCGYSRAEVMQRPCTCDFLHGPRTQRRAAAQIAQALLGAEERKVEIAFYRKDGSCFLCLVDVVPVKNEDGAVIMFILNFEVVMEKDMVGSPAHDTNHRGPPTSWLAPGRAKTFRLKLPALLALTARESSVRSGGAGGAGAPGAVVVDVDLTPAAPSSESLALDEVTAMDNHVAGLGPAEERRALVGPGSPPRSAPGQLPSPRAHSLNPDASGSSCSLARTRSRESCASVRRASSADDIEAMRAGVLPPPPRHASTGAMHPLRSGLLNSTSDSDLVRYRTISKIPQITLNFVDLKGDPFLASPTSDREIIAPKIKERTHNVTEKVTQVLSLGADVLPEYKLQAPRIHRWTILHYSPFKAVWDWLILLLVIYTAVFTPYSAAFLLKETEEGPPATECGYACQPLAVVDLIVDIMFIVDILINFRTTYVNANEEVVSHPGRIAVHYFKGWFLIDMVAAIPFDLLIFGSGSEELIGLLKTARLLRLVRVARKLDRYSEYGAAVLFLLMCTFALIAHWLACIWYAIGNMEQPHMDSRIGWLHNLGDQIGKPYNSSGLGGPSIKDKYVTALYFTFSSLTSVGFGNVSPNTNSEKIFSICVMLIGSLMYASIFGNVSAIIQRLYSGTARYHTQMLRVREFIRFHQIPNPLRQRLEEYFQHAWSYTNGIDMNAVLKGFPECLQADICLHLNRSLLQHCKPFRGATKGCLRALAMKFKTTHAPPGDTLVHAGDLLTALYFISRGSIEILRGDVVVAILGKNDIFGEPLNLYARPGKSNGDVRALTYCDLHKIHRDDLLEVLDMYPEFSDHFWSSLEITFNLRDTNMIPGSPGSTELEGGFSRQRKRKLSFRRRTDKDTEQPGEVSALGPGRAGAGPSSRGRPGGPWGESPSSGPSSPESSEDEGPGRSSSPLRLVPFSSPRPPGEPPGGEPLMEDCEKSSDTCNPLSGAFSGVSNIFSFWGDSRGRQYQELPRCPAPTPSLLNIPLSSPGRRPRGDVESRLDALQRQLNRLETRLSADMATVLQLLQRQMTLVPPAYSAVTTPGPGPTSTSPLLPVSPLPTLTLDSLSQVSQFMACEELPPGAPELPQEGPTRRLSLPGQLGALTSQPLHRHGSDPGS

Rattus norvegicus [7] = assay: AUC (0 to infinity) in Sprague-Dawley rat at 20 mg/kg, iv; assay type: ADME, organism-based, Plasma; design: dose 20 mg/kg, route intravenous, time infinity; conditions: in vivo; in short: as §1
Cytochrome P450 3A4 = Cytochrome P450 3A4 (Homo sapiens, UniProt P08684); assay: Inhibition of CYP3A4 (unknown origin); assay type: ADME
Cytochrome P450 3A4, sequence (P08684 whole entry): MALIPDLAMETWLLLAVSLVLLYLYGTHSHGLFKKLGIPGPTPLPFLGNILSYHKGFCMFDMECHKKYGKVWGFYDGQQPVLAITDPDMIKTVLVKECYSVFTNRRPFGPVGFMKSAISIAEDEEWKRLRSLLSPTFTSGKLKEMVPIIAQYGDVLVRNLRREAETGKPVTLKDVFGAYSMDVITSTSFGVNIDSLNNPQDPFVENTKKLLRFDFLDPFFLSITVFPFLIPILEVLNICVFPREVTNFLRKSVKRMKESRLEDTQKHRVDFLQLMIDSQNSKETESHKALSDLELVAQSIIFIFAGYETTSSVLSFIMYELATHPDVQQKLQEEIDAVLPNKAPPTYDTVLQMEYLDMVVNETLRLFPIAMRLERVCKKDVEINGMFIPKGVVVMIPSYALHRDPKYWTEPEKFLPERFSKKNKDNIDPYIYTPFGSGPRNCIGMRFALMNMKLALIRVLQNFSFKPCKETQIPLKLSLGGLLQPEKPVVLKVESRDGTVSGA

[8] = biological target: T1, Voltage-gated inwardly rectifying potassium channel KCNH2; assay: Inhibition of human ERG expressed in CHO cells after 20 mins by thallium assay; assay type: cell-based
In short: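 CHO-hERG-ZG cells grown with 100 μg/mL G418 and 100 μg/mL hygromycin B, then seeded and incubated 16–18 h at 37 °C. Cells held in loading buffer 90 min in the dark at RT, switched to assay buffer, and exposed to compound 20 min in the dark at RT. FluxOR thallium flux read on FDSS: baseline to 10 s, stimulus buffer added at 10 s, recording to 180 s.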

[9] = Half life in Sprague-Dawley rat at 20 mg/kg, iv; assay type: ADME, organism-based; design: dose 20 mg/kg, route intravenous; conditions: in vivo; in short: as §1
Rattus norvegicus [10] = assay: Apparent clearance in Sprague-Dawley rat at 20 mg/kg, iv; assay type: ADME, organism-based; design: dose 20 mg/kg, route intravenous; conditions: in vivo; in short: as §1
Rattus norvegicus [11] = assay: Oral bioavailability in Sprague-Dawley rat at 50 mg/kg; assay type: ADME, organism-based; conditions: in vivo; in short: as §1
[12] = Mean residence time in Sprague-Dawley rat at 20 mg/kg, iv; assay type: ADME, organism-based; design: dose 20 mg/kg, route intravenous; conditions: in vivo; in short: as §1
[13] = Tmax in Sprague-Dawley rat at 20 mg/kg, iv; assay type: ADME, organism-based; design: dose 20 mg/kg, route intravenous; conditions: in vivo; in short: as §1
[14] = Cmax in Sprague-Dawley rat at 20 mg/kg, iv; assay type: ADME, organism-based; design: dose 20 mg/kg, route intravenous; conditions: in vivo; in short: as §1
[15] = AUC (0 to t) in Sprague-Dawley rat at 50 mg/kg, po; assay type: ADME, organism-based; design: dose 50 mg/kg, route oral; conditions: plasma; in short: as §1
[16] = AUC (0 to t) in Sprague-Dawley rat at 20 mg/kg, iv; assay type: ADME, organism-based; design: dose 20 mg/kg, route intravenous; conditions: plasma; in short: as §1
[17] = Half life in Sprague-Dawley rat at 50 mg/kg, po; assay type: ADME, organism-based; design: dose 50 mg/kg, route oral; conditions: in vivo; in short: as §1
Prolyl endopeptidase FAP = biological target: T2, Prolyl endopeptidase FAP (Homo sapiens, UniProt Q12884); assay: Inhibition of FAP (unknown origin) expressed in baculovirus expression system using Nle-Pro-AMC as substrate by continuous fluorometric assay
T2 sequence (Q12884 whole entry): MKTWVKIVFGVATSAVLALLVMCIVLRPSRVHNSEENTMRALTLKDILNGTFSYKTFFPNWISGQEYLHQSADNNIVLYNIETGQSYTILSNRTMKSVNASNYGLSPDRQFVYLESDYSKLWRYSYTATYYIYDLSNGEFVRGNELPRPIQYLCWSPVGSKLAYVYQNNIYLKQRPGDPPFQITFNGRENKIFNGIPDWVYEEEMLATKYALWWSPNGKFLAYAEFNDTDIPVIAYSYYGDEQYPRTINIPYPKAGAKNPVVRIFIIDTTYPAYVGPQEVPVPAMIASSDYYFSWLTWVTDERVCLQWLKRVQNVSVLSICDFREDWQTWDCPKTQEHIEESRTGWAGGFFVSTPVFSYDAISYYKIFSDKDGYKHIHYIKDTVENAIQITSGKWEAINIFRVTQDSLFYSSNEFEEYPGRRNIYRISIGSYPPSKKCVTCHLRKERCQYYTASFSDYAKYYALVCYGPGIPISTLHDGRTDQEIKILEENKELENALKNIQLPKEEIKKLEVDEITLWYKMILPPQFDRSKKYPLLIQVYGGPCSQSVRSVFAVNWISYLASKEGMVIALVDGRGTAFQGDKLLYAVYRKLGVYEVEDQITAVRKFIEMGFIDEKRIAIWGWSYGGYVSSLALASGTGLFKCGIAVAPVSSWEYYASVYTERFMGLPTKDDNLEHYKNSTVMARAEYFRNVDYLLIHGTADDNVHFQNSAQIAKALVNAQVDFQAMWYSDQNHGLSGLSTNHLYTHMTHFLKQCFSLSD

Dipeptidyl peptidase 2 = Dipeptidyl peptidase 2 (Homo sapiens, UniProt Q9UHL4); assay: Inhibition of DPP7 (unknown origin) expressed in baculovirus expression system using Nle-Pro-AMC as substrate by continuous fluorometric assay
Mus musculus [18] = assay: Reduction in fasting blood glucose level in C57BKS db/db mouse at 15 mg/kg/day, po (Rvb =23.0 +/- 1.0 mM); assay type: functional
Mus musculus [19] = assay: Reduction in plasma triglyceride content in C57BKS db/db mouse at 15 mg/kg/day, po (reference value: 1.01 +/- 0.09 mM); assay type: functional
Mus musculus [20] = assay: Reduction in free fatty acid in C57BKS db/db mouse at 15 mg/kg/day, po (reference value: 1.46 +/- 0.10 mM); assay type: functional
Mus musculus [21] = assay: Reduction in random blood glucose level in C57BKS db/db mouse at 15 mg/kg/day, po (Rvb =23.3 +/- 1.0 mM); assay type: functional
Mus musculus [22] = assay: Reduction in total cholesterol content in C57BKS db/db mouse at 15 mg/kg/day, po; assay type: functional, organism-based
Dipeptidyl peptidase 9 = Dipeptidyl peptidase 9 (Homo sapiens, UniProt Q86TI2); assay: Inhibition of DPP9 (unknown origin) expressed in baculovirus expression system using Ala-Pro-AMC as substrate by continuous fluorometric assay
Dipeptidyl peptidase 9, sequence (Q86TI2 whole entry): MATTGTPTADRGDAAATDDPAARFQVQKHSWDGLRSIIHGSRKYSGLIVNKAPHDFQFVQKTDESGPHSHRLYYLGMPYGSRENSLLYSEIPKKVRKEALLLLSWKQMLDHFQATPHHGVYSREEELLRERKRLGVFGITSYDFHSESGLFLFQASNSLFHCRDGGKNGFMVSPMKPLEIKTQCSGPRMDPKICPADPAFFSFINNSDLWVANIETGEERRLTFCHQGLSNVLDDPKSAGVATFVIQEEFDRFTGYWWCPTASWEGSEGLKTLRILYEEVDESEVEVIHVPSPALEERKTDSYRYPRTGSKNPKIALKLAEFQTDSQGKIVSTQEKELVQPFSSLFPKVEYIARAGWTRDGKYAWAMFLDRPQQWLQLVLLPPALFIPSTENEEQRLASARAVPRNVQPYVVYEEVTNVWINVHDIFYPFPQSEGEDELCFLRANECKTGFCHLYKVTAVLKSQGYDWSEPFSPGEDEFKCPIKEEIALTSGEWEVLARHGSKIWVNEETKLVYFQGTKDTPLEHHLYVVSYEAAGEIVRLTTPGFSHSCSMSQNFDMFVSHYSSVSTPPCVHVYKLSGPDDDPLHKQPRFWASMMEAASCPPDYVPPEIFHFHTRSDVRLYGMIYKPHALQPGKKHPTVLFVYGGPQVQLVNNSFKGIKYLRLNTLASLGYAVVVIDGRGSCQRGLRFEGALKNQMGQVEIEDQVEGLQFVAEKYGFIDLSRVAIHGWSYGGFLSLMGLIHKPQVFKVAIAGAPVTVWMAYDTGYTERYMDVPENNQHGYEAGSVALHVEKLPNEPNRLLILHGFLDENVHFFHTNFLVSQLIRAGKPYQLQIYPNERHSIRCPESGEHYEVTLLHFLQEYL

[23] = Cmax in Sprague-Dawley rat at 10 mg/kg, iv; assay type: ADME, organism-based; design: dose 10 mg/kg, route intravenous; conditions: in vivo; in short: as §1
Rattus norvegicus [24] = assay: Oral bioavailability in Sprague-Dawley rat at 20 mg/kg; assay type: ADME, organism-based; conditions: in vivo; in short: as §1
[25] = Apparent clearance in Sprague-Dawley rat at 10 mg/kg, iv; assay type: ADME, organism-based; design: dose 10 mg/kg, route intravenous; conditions: in vivo, read-out: CL(app) (converted); in short: as §1
[26] = AUC (0 to t) in Sprague-Dawley rat at 20 mg/kg, po; assay type: ADME, organism-based; design: dose 20 mg/kg, route oral; conditions: plasma; in short: as §1
[27] = Half life in Sprague-Dawley rat at 10 mg/kg, iv; assay type: ADME, organism-based; design: dose 10 mg/kg, route intravenous; conditions: in vivo; in short: as §1
[28] = Tmax in Sprague-Dawley rat at 10 mg/kg, iv; assay type: ADME, organism-based; design: dose 10 mg/kg, route intravenous; conditions: in vivo; in short: as §1
Rattus norvegicus [29] = assay: AUC (0 to infinity) in Sprague-Dawley rat at 20 mg/kg, po; assay type: ADME, organism-based, Plasma; design: time infinity, dose 20 mg/kg, route oral; conditions: in vivo; in short: as §1
[30] = AUC (0 to t) in Sprague-Dawley rat at 10 mg/kg, iv; assay type: ADME, organism-based; design: dose 10 mg/kg, route intravenous; conditions: plasma; in short: as §1
[31] = Tmax in Sprague-Dawley rat at 20 mg/kg, po; assay type: ADME, organism-based; design: dose 20 mg/kg, route oral; conditions: in vivo; in short: as §1
[32] = Half life in Sprague-Dawley rat at 20 mg/kg, po; assay type: ADME, organism-based; design: dose 20 mg/kg, route oral; conditions: in vivo; in short: as §1
[33] = Mean residence time in Sprague-Dawley rat at 10 mg/kg, iv; assay type: ADME, organism-based; design: dose 10 mg/kg, route intravenous; conditions: in vivo; in short: as §1
[34] = Cmax in Sprague-Dawley rat at 20 mg/kg, po; assay type: ADME, organism-based; design: dose 20 mg/kg, route oral; conditions: in vivo; in short: as §1
[35] = Mean residence time in Sprague-Dawley rat at 20 mg/kg, po; assay type: ADME, organism-based; design: dose 20 mg/kg, route oral; conditions: in vivo; in short: as §1
Rattus norvegicus [36] = assay: AUC (0 to infinity) in Sprague-Dawley rat at 10 mg/kg, iv; assay type: ADME, organism-based, Plasma; design: time infinity, dose 10 mg/kg, route intravenous; conditions: in vivo; in short: as §1

Tmax [1]: 0.3 h
IC50 (Cytochrome P450 2C9): Not Active
Cmax [2]: 2690 ng/mL
MRT [3]: 3.03 h
AUC (Rattus norvegicus [4]): 8935 ng·h/mL
AUC (Rattus norvegicus [7]): 5870 ng/mL.hr
IC50 (Cytochrome P450 3A4): 56.5 µM
half-life [9]: 2.33 h
CL(app) (Rattus norvegicus [10]): 57 mL/min/kg
F (Rattus norvegicus [11]): 53.2%
MRT [12]: 2.93 h
Tmax [13]: 0.3 h
Cmax [14]: 2710 ng/mL
AUC(0-t) [15]: 8840 ng·h/mL
AUC(0-t) [16]: 5840 ng·h/mL
half-life [17]: 2.03 h
SMILES: N#C[C@@H]1C[C@H](F)CN1C(=O)C[C@H](N)Cc1cc(F)c(F)cc1F
Activity (Mus musculus [5]): Dose-dependent effect
IC50 [6]: > 40 µM
IC50 [8]: 97.7 µM

IC50 (Prolyl endopeptidase FAP; read-out: IC50): 110 µM
IC50 (Dipeptidyl peptidase 2): Not Active
SMILES: Cc1ccccc1C[C@@H](N)CC(=O)N1[C@H](C#N)C[C@@H]2CCC[C@@H]21

SMILES: N#C[C@@H]1CCCN1C(=O)CNC12CC3CC(CC(O)(C3)C1)C2 [VILDAGLIPTIN]
Activity (Mus musculus [18]): 18.5 mM
Activity (Mus musculus [19]): 0.75 mM
Activity (Mus musculus [20]): 1.07 mEq/L
Activity (Mus musculus [21]): 22.2 mM
Activity (Mus musculus [22]): inactive

IC50 (Dipeptidyl peptidase 9): 0.23 µM
SMILES: N#C[C@@H]1C[C@H](F)CN1C(=O)C[C@H](N)Cc1ccc(Cl)c(Cl)c1

Cmax [23]: 1120 ng/mL
F (Rattus norvegicus [24]): 22.8%
IC50 (Cytochrome P450 2C9): Not Active
clearance [25]: 33.5 mL/min/kg
AUC(0-t) [26]: 2040 ng·h/mL
half-life [27]: 2.39 h
IC50 (Cytochrome P450 3A4): 2.25 µM
Tmax [28]: 0.5 h
AUC (Rattus norvegicus [29]): 2360 ng/mL.hr
AUC(0-t) [30]: 4470 ng·h/mL
Tmax [31]: 0.5 h
half-life [32]: 2.74 h
MRT [33]: 2.71 h
Cmax [34]: 509 ng/mL
MRT [35]: 2.81 h
AUC (Rattus norvegicus [36]): 4974 ng·h/mL
SMILES: N#C[C@@H]1C[C@@H]2CCC[C@@H]2N1C(=O)C[C@H](N)Cc1cc(F)c(F)cc1F
Activity (Mus musculus [18]): 19.7 mM
Activity (Mus musculus [5]): Dose-dependent effect
IC50 [6]: > 40 µM
IC50 [8]: 55.3 µM
Activity (Mus musculus [19]): 0.85 mM
Activity (Mus musculus [20]): 1.43 mEq/L
Activity (Mus musculus [21]): 21.3 mM
Activity (Mus musculus [22]): inactive

IC50 (Prolyl endopeptidase FAP): Not Active
IC50 (Dipeptidyl peptidase 2): Not Active
SMILES: N#C[C@@H]1C[C@@H]2CCC[C@@H]2N1C(=O)C[C@H](N)Cc1cccc(F)c1

IC50 (Dipeptidyl peptidase 2): Not Active
SMILES: N#C[C@@H]1C[C@H](F)CN1C(=O)C[C@H](N)Cc1ccccc1
